These results are taken from ChEMBL document CHEMBL2069282, “Sugar-modified derivatives of cytostatic 7-(het)aryl-7-deazaadenosines: 2'-C-methylribonucleosides, 2'-deoxy-2'-fluoroarabinonucleosides, arabinonucleosides and 2'-deoxyribonucleosides” (Bioorg Med Chem, 2012).

Molecules are shown by their SMILES. pEC50, pIC50: −log10 of the molar value. Bounds are passed on as bounds.

For one data set, the system named is HL-60. The experiment in a line: Cytotoxicity against human HL60 cells incubated for 3 days by XTT assay. The following applies: HL-60, 72 h. The format is functional, cell-based. The method in brief: (§1)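 Cell viability read by a metabolic XTT tetrazolium method after 3-day incubation of cells with compound. Values are from 2–4 independent experiments.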
For orientation: Tetrazolium dyes change colour on reduction, which living cells bring about.

Data set [1] in a line: Cytotoxicity against human HeLaS3 cells incubated for 3 days by XTT assay. The format is functional, cell-based. The following applies: HeLa S3, 72 h. A digest of the protocol: as §1
In the next data set the test system is CCRF-CEM. Put plainly: Cytotoxicity against human CCRF-CEM cells incubated for 3 days by XTT assay. The format is functional, cell-based. The following applies: 72 h. A digest of the protocol: as §1
The subject of another data set is HCT-116. The experiment in a line: Cytostatic activity against human HCT116 cells incubated for 3 days by SRB assay. The following applies: HCT-116, 72 h. The format is functional. (In general: The SRB assay estimates cell density from bound dye.)
A further data set has as its system NCI-H23. The experiment in a line: Cytostatic activity against human NCI-H23 cells incubated for 3 days by SRB assay. Format: functional. The following applies: NCI-H23, 72 h.
A short description of data set [2]: Cytostatic activity against human Hs578 cells incubated for 3 days by SRB assay. Format: functional. The following applies: Hs578, 72 h.
A further data set deals with DU-145. Put plainly: Cytostatic activity against human DU145 cells incubated for 3 days by SRB assay. The format is functional. As to conditions: DU-145, 72 h.
In data set [3] the test system is Hepatitis C virus. The experiment in a line: Antiviral activity against Hepatitis C virus subtype 1a replicons infected in human HuH7 cells assessed as reduction in viral RNA levels by Rt-PCR. The format is functional, organism-based, Hepacivirus hominis. As to conditions: Huh-7. (Replicon systems follow genome replication, usually without infectious particles.)

A short description of data set [4]: Toxicity against human HuH7 cells incubated for 3 days by CellTiter 96 AQueous One Solution cell proliferation assay. Format: cell-based, Huh-7.
In data set [5] the test system is Hepatitis C virus. Put plainly: Antiviral activity against Hepatitis C virus subtype 1b replicons infected in human HuH7 cells assessed as reduction in viral RNA levels by Rt-PCR. The format is functional, organism-based, Hepacivirus hominis. The following applies: genotype 1b, Huh-7.
The nature of data set [6]: Selectivity index, ratio of CC50 for human HuH7 cells to EC50 for Hepatitis C virus subtype 1a replicons. Format: toxicity, cell-based, Huh-7. The following applies: read-out: Ratio CC50/EC50.
A short description of data set [7]: Selectivity index, ratio of CC50 for human HuH7 cells to EC50 for Hepatitis C virus subtype 1b replicons. The format is toxicity, cell-based, Huh-7. As to conditions: read-out: Ratio CC50/EC50.

Broadly, the pIC50 is −log10 of the IC50, conventionally taken in molar units. The low end stands for a high IC50, the high end for a low IC50. Broadly, the GI50 is the concentration giving 50% growth inhibition. High values mean less potent growth inhibition, low ones more potent growth inhibition. Broadly, the pEC50 is the EC50 on a negative log10 scale, so that one unit is a factor of ten. The term CC50 denotes the concentration that lowers cell viability or growth by half.

For `C#Cc1cn([C@@H]2O[C@H](CO)[C@@H](O)[C@@H]2F)c2ncnc(N)c12`, the results for the pIC50 (in the data set on HL-60; in data set [1]; in the data set on CCRF-CEM) were 6.70, 6.66 and 6.74, respectively. Moreover, the GI50 with HCT-116 was determined as 108 nM; in the data set with NCI-H23, 48 nM; in data set [2], 65 nM; in the data set on DU-145, 2 nM. Also, the pEC50 with Hepatitis C virus [3] and with Hepatitis C virus [5] was 6.44 each time. Also, in [4], the CC50 at 72 h worked out at 2680 nM. Besides, the selectivity ratio in data set [6] and in data set [7] was less than 10 throughout.

`C[C@@]1(O)[C@H](O)[C@@H](CO)O[C@H]1n1cc(I)c2c(N)ncnc21`: the pIC50 is less than 5.00 with HL-60, 5.12 in [1] and 5.36 in the data set with CCRF-CEM. The GI50 was determined as 6650 nM with HCT-116, 790 nM in the data set on NCI-H23, 4390 nM in [2] and 3380 nM in the data set on DU-145. The negative-log EC50 (pEC50) in the data set with Hepatitis C virus [3] is 6.43; with Hepatitis C virus [5], 6.42. The same molecule had a CC50 at 72 h in [4] of 19800 nM. Further, the selectivity ratio in data set [6] and in data set [7] was 65 each time.

In the case of `Nc1ncnc2c1c(-c1cnn[nH]1)cn2[C@@H]1O[C@H](CO)[C@@H](O)[C@@H]1F`, the pIC50 in the data set with HL-60 was less than 5.00; in [1] it was 5.18; with CCRF-CEM, 5.46. Also, the GI50 was 7640 nM in the data set with HCT-116, 5360 nM in the data set with NCI-H23, 1820 nM in data set [2] and 9410 nM with DU-145. Further, the pEC50 was 5.74 in the data set on Hepatitis C virus [3] and 6.04 in the data set on Hepatitis C virus [5]. Also, it took 10900 nM to reach half-maximal cytotoxicity in data set [4] (CC50 at 72 h). The selectivity ratio in data set [6] and in data set [7] was less than 10 in each case.
